According to ChEMBL document CHEMBL3272127, “Synthesis and kinetic evaluation of S- and N-substituted cysteinylglycines as inhibitors of glyoxalase I” (J Med Chem, 1977):
Calls of active or inactive are those of the source. The calls are words filed in the database; no cut-off is given here. Square brackets hold non-standard residues; d marks the D form. Peptide text beside a SMILES is read from it. * marks the point of attachment. Bn = c1ccc(C*)cc1; GABA = NCCCC(=O)O; βAla = NCCC(=O)O

How the values were obtained:
Saccharomyces cerevisiae [1] = assay: Synergistic binding affinity to active site of yeast glyoxalase 1 using hemimercaptal as substrate at 0.1 to 0.3 mM in presence of free glutathione
How it was run: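 Yonetani–Thorell analysis with yeast glyoxalase I at 30 °C, pH 6.6 phosphate, read at 240 nm. Reciprocal velocity was plotted against inhibitor concentration at fixed hemimercaptal substrate and fixed free glutathione levels of 0.1, 2.0 or 5.0 mM.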

[2] = Noncompetitive inhibition of yeast glyoxalase 1 assessed as inhibition of product formation by double reciprocal plot method; design: species or system Saccharomyces cerevisiae
How it was run: (§1)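 Yeast glyoxalase I, diluted to 20 µg/ml in 30% glycerin with 0.1% BSA. Assays ran at 30 °C in 0.05 M phosphate buffer, pH 6.6. Methylglyoxal, reduced glutathione, inhibitor and buffer were preincubated 3 min to form the hemimercaptal, then enzyme was added. Product formation was followed at 240 nm.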

Saccharomyces cerevisiae [3] = assay: Binding affinity to active site of yeast glyoxalase 1 using hemimercaptal as substrate at 0.005 to 0.015 mM in presence of free glutathione
Saccharomyces cerevisiae [4] = assay: Competitive inhibition of yeast glyoxalase 1 assessed as inhibition of product formation by double reciprocal plot method; how it was run: as §1
Saccharomyces cerevisiae [5] = assay: Activity of yeast glyoxalase 1; how it was run: as §1
[6] = Binding affinity to yeast glyoxalase 1 assessed as inhibition of product formation by double reciprocal plot method; design: species or system Saccharomyces cerevisiae; how it was run: as §1
Mus musculus = species: Mus musculus; assay: Activity of mouse liver glyoxalase
[7] = Ratio of Km for yeast glyoxalase 1 to Km for mouse liver glyoxalase

O=C(O)CCCC(=O)N[C@@H](CSCc1ccc(Br)cc1)C(=O)NCC(=O)O
Activity (Saccharomyces cerevisiae [1]): Active | Ki ([2]; read-out: Ki): 320 µM

N[C@@H](CCC(=O)N[C@@H](CSCc1ccc(Br)cc1)C(=O)NCC(=O)O)C(=O)O
Activity (Saccharomyces cerevisiae [3]): Active | inhibition (Saccharomyces cerevisiae [4]): Active

O=C(O)CCCC(=O)N[C@@H](CSCc1ccccc1)C(=O)NCC(=O)O
Ki ([2]; read-out: Ki): 3000 µM

O=C(O)CCC(=O)N[C@@H](CSCc1ccc(Br)cc1)C(=O)NCC(=O)O
Ki ([2]; read-out: Ki): 400 µM

CC(=O)C(O)SC[C@H](NC(=O)CC[C@H](N)C(=O)O)C(=O)NCC(=O)O (stereo partly drawn)
Km (Saccharomyces cerevisiae [5]): 500 µM | Kd [6]: 3100 µM | Km (Mus musculus): 57 µM | inhibition (Saccharomyces cerevisiae [4]): Active | Ratio [7]: 10

NCCC(=O)N[C@@H](CSCc1ccccc1)C(=O)NCC(=O)O (H-[βAla]-Cys(Bn)-Gly-OH)
Ki ([2]; read-out: Ki): 5300 µM

N[C@@H](CSCc1ccc(Br)cc1)C(=O)NCC(=O)O
Ki ([2]; read-out: Ki): 580 µM

O=C(O)CCC(=O)N[C@@H](CSCc1ccccc1)C(=O)NCC(=O)O
Ki ([2]; read-out: Ki): 4500 µM

NCCC(=O)N[C@@H](CSCc1ccc(Br)cc1)C(=O)NCC(=O)O
Ki ([2]; read-out: Ki): 1500 µM

NCCCC(=O)N[C@@H](CSCc1ccc(Br)cc1)C(=O)NCC(=O)O
Ki ([2]; read-out: Ki): 1200 µM

NCCCC(=O)N[C@@H](CSCc1ccccc1)C(=O)NCC(=O)O (H-[GABA]-Cys(Bn)-Gly-OH)
Ki ([2]; read-out: Ki): 4100 µM

N[C@@H](CSCc1ccccc1)C(=O)NCC(=O)O
Ki [2]: Not Active
